IMP-1 inhibitor: blocks Pseudomonas aeruginosa IMP-1 metallo-beta-lactamase; purified IMP-1, nitrocefin hydrolysis, epi-absorbance fluorescence; inhibition, % at 5.6 µM; 0.45% of 290,000 active;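 active means inhibition above the mean plus 3 SD of all compounds in the same screening run, cut at about 4.5% in these data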;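 further: 0% = IMP-1 with DMSO and 100% = DMSO wells lacking enzyme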
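System: purified IMP-1 / Input: IMP-1 dispensed at 0.2 nM / Medium: 50 mM HEPES pH 7.1, 50 µM ZnSO4, 0.05% Brij 35 / Timing: 15 min enzyme–compound preincubation, then 25 min nitrocefin reaction, 25 °C / Technique: plate fluorescence quenching by hydrolysis product, ex 480/em 530 nm / Repeats: singlicate testing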
FID counter: displaces DNA intercalator in HCV helicase counter-screen. AID 1845. 0.17% of 290,000 active. inhibition, % at 7.9 µM. DNA fluorescent intercalator displacement, fluorescence; in the data active means inhibition above about 37%;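 further: 0% = vehicle and 100% = reference compound; higher means more ethidium bromide displaced from hairpin DNA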
HCV core dimer: blocks dimerization of HCV core protein; 0.33% of 300,000 active; AID 1899; inhibition, % at 5 µM; TR-FRET GST/Flag-core106 dimerization, 1536-well;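 active means inhibition above the mean of all tested compounds plus 3 SD, set per screening campaign, cut at about 45% in these data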
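System: GST/Flag-tagged HCV core106 proteins. Incubation: compound-protein-antibody incubation 4 h at 22.5 °C. Technique: HTRF with 340 nm excitation, 617/671 nm emission. Medium: KF-containing HEPES buffer, pH 7.45, DTT, CHAPS, BSA. Read-out: inhibition (%) from 671 over 617 nm ratio. Also added: Eu(K)-anti-GST 90 ng/mL plus XL665-anti-Flag 1 µg/mL.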
VIM-2 inhibitor: inhibitors of Pseudomonas aeruginosa VIM-2 metallo-beta-lactamase. purified VIM-2, nitrocefin hydrolysis, epi-absorbance fluorescence. inhibition, % at 5.6 µM. 0.89% of 290,000 active. AID 1527;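 active means inhibition above the mean of all tested compounds plus 3 SD, cutoff set per screening run, cut at about 7.5% in these data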;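 further: red hydrolysis product quenches plate fluorescence so inhibitors raise well fluorescence; 0% = enzyme with DMSO and 100% = DMSO without enzyme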
* hit, by the source's call; ! = not active in a repeat. Rows were chosen to be rich in hits. Some 1.6% of all compounds tested hit in one or more screens of this group.

What do the screens show for `COC(=O)c1cc(COc2ccc3c(c2)oc(=O)c2ccccc23)c(C)o1`?
IMP-1 inhibitor: -3; FID counter: -2; HCV core dimer: 51*; VIM-2 inhibitor: -3

Results for Cc1ccc(/C=c2\sc3nc(-c4ccco4)nn3c2=O)o1 ?
IMP-1 inhibitor: -2; FID counter: 1; HCV core dimer: 62*; VIM-2 inhibitor: -2

How did O=C(CCCc1c[nH]c2ccccc12)NCc1ccc2c(c1)OCO2 do in these assays?
IMP-1 inhibitor: -3; FID counter: -6; HCV core dimer: -1; VIM-2 inhibitor: 2

Results for COc1ccc(C(=O)COC(=O)c2cccnc2Cl)c(OC)c1 ?
IMP-1 inhibitor: -5; FID counter: -13; HCV core dimer: 68*; VIM-2 inhibitor: -1

What do the screens show for `Cc1ccc(S(=O)(=O)N(C)CC(=O)Nc2ccc(C)cn2)cc1`?
HCV core dimer: -2

What do the screens show for `COc1c2ccoc2nc2c(OC)c(OCC(O)C(C)(C)O)ccc12` (configuration not stated)?
IMP-1 inhibitor: -4; FID counter: -11; HCV core dimer: 1; VIM-2 inhibitor: 1

How did COc1ccccc1-c1ccc(/C=C2\C=CC(=O)O2)o1 do in these assays?
IMP-1 inhibitor: 5.4*; FID counter: -15; HCV core dimer: 23; VIM-2 inhibitor: 5

What do the screens show for `CC(Sc1nc2ccccc2c(=O)[nH]1)C(=O)O` (configuration not stated)?
IMP-1 inhibitor: -1; FID counter: 1; HCV core dimer: 8; VIM-2 inhibitor: -4

How did O=C(Nc1cccc2cccc(NC(=O)c3ccco3)c12)c1ccco1 do in these assays?
IMP-1 inhibitor: -2; FID counter: 1; HCV core dimer: 48*; VIM-2 inhibitor: 1

What do the screens show for `CSc1nc2sc3c(c2c(=O)n1C)CCC3`?
IMP-1 inhibitor: 2; FID counter: -13; HCV core dimer: -1; VIM-2 inhibitor: 7.7*

How did CCOc1ccc(C2/C(=C(\O)c3ccc4c(c3)OCCO4)C(=O)C(=O)N2CCN2CCOCC2)cc1OCC (configuration not stated) do in these assays?
IMP-1 inhibitor: -2; FID counter: -62; HCV core dimer: 2; VIM-2 inhibitor: 0

Results for NC(=O)c1cc(NC(=O)CCc2nc3ccccc3s2)cc(C(N)=O)c1 ?
IMP-1 inhibitor: -1; FID counter: -5; HCV core dimer: -3; VIM-2 inhibitor: -2

What do the screens show for `CN(C)c1ccc(/C=C/c2cc[n+]([O-])cc2)cc1`?
IMP-1 inhibitor: 6.4*; FID counter: -4; HCV core dimer: -28; VIM-2 inhibitor: 2

Results for CN1CCC(NCCC(c2ccc(F)cc2)c2ccc(Cl)cc2)CC1 (configuration not stated) ?
IMP-1 inhibitor: -1; FID counter: 42*; VIM-2 inhibitor: 1

What do the screens show for `O=C(N/N=C/c1ccc(Cl)cc1)c1ccc2c(c1)OCO2`?
IMP-1 inhibitor: 17*; FID counter: -4; HCV core dimer: 1; VIM-2 inhibitor: 0

What do the screens show for `Cc1ccc(N2CCCn3c2cc(C)c(C#N)c3=O)cc1Cl`?
IMP-1 inhibitor: -1; FID counter: -6; HCV core dimer: 3; VIM-2 inhibitor: 7.8*

What do the screens show for `Cc1ccc(C)c(CSc2nnc([C@@H]3CCCN3)o2)c1`?
IMP-1 inhibitor: 5.0*; FID counter: -5; HCV core dimer: 1; VIM-2 inhibitor: 3

What do the screens show for `Cc1ccc(-c2nnc(N3CCCCC3)c3ccccc23)cc1S(=O)(=O)N1CCN(C)CC1`?
IMP-1 inhibitor: -3; FID counter: 5; HCV core dimer: 9; VIM-2 inhibitor: -1

How did O=C(Nc1ccc(-c2nc3ccc(NC(=O)c4cccs4)cc3[nH]2)cc1)c1cccs1 do in these assays?
IMP-1 inhibitor: 12*; FID counter: 8; HCV core dimer: -3; VIM-2 inhibitor: -5

Results for Cc1ccc2c(c1)SC1=NC(c3ccccc3)(C(F)(F)F)NC(=O)N12 (configuration not stated) ?
IMP-1 inhibitor: 5.7*; FID counter: -1; HCV core dimer: 4; VIM-2 inhibitor: -1

What do the screens show for `C#CCOCCOCCOCCNc1nc(N2CCN(C(=O)[C@H](CCC(=O)O)n3cc(C(N)CO)nn3)CC2)nc(N2CCN(C(=O)[C@H](Cc3ccc(O)cc3)n3cc(C(N)CC(C)C)nn3)CC2)n1` (some centres not stated)?
IMP-1 inhibitor: -1; FID counter: 9; HCV core dimer: 1; VIM-2 inhibitor: -2

What do the screens show for `Cc1ccc2[nH]c(=O)c(CN(Cc3ccccc3)C(=S)NCCCN(C)C)cc2c1`?
IMP-1 inhibitor: 0; FID counter: 15; HCV core dimer: -3; VIM-2 inhibitor: 0

How did NC(CSS(=O)(=O)O)=NCCC12CC3CC(CC(O)(C3)C1)C2 do in these assays?
IMP-1 inhibitor: 5.4*; FID counter: 3; HCV core dimer: -9; VIM-2 inhibitor: 0

How did CC(C)(C)N=Cc1c(O)ccc2oc3c(c12)CCCC3 do in these assays?
IMP-1 inhibitor: 19*; FID counter: -3; HCV core dimer: 2; VIM-2 inhibitor: 4

Results for CCCOc1ccc(S(=O)(=O)N2CCN(C)CC2)c2ccccc12 ?
IMP-1 inhibitor: 1; FID counter: 4; HCV core dimer: -4; VIM-2 inhibitor: 0

How did COc1cc(Nc2c3c(nc4ccccc24)CCC3)cc(OC)c1OC do in these assays?
IMP-1 inhibitor: -2; FID counter: -1; HCV core dimer: -9; VIM-2 inhibitor: 2

What do the screens show for `O=C(Nc1nc2ccccc2s1)c1cnccn1`?
IMP-1 inhibitor: -3; FID counter: 0; HCV core dimer: -4; VIM-2 inhibitor: -4

Results for C#CCOCCOCCOCCNc1nc(N2CCN(C(=O)[C@H](Cc3ccc(O)cc3)n3cc([C@@H](N)C(C)CC)nn3)CC2)nc(N2CCN(C(=O)[C@H](CCCCN)n3cc([C@@H](N)CC(C)C)nn3)CC2)n1 (some centres not stated) ?
IMP-1 inhibitor: 0; FID counter: 43*; HCV core dimer: -20; VIM-2 inhibitor: 0

What do the screens show for `O=C(Nc1ccc2nc(-c3ccco3)c(-c3ccco3)nc2c1)N1CCCCCC1`?
IMP-1 inhibitor: -2; FID counter: -18; HCV core dimer: 75*; VIM-2 inhibitor: -3

What do the screens show for `COc1ccc(C2C(C#N)=C(N)SC(N)=C2C#N)cc1OC`?
IMP-1 inhibitor: 0; FID counter: -7; HCV core dimer: 61*; VIM-2 inhibitor: -3

What do the screens show for `Cc1ccc(S(=O)(=O)N(CC(=O)NCc2ccco2)Cc2ccc(F)cc2)cc1`?
IMP-1 inhibitor: -1; FID counter: -32; HCV core dimer: 23; VIM-2 inhibitor: 0

What do the screens show for `Cc1ccc(-n2ncc(C(=O)O)c2C2CCN(C(=O)OC(C)(C)C)CC2)cc1`?
IMP-1 inhibitor: 2; FID counter: -42; HCV core dimer: 6; VIM-2 inhibitor: 8.4*

How did CC(=O)Nc1ccc(S(=O)(=O)N2CCN(c3ccc([N+](=O)[O-])cc3)CC2)cc1 do in these assays?
IMP-1 inhibitor: 0; FID counter: 6; VIM-2 inhibitor: 1

What do the screens show for `CCN(C(=O)C(C)N1C(=O)/C(=C/c2ccco2)SC1=S)C1CCS(=O)(=O)C1` (configuration not stated)?
IMP-1 inhibitor: 7.8*; FID counter: -13; HCV core dimer: 9; VIM-2 inhibitor: -2

From PubChem
